System: MS2 coat protein
Experiment: apparent Kd, MS2 coat protein; higher = weaker binding; RNA-MaP array
Method in brief: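 Designed RNAs were transcribed on an Illumina sequencing chip from sequenced DNA templates. They were incubated at room temperature with fluorescently labeled MS2 coat protein at 1.5 nM to 3 μM, for 0.8–1.5 h at the lowest to 10–20 min at the highest concentrations, in Tris-HCl pH 7.5 buffer with KCl, MgCl2, BSA, DTT, tRNA and Tween20, with or without input ligand. Apparent Kd is the median of per-cluster binding-curve fits. Designs measured on fewer than 10 clusters were excluded.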

[1] = designed as: ON switch for flavin mononucleotide, no ligand
[2] = ligand present: flavin mononucleotide, designed as: ON switch for flavin mononucleotide
[3] = designed as: OFF switch for flavin mononucleotide, no ligand
[4] = ligand present: flavin mononucleotide, designed as: OFF switch for flavin mononucleotide
[5] = designed as: OFF switch for tryptophan, no ligand
[6] = ligand present: tryptophan, designed as: OFF switch for tryptophan
[7] = designed as: ON switch for tryptophan, no ligand
[8] = ligand present: tryptophan, designed as: ON switch for tryptophan
[9] = designed as: OFF switch for theophylline, no ligand
[10] = ligand present: theophylline, designed as: OFF switch for theophylline

Sequence	apparent Kd [3] [nM]	apparent Kd [4] [nM]	also measured
GAAGAUCCGUAAGAUACCAGUGCAGAUCGGCACAUGAGGAUCACCCAUGUAAAGCAAGAACACCCUUGGCAGCUUUCGUAACAAC	–	–	apparent Kd (designed as: ON switch for theophylline, no ligand): 158 nM; apparent Kd (ligand present: theophylline, designed as: ON switch for theophylline): 10.3 nM
GAAUUAGUGUUGGAGGAUAUCCCAUGUCUUACAUGAGGAUCACCCAUGUCCGGACAACGACAAAAGGAGAAGGCCAUCAUCAUGUC	–	–	apparent Kd [1]: 772 nM; apparent Kd [2]: 80.8 nM
GACAUGAGGAUCACCCAUGUUAAAGAUCCCAGCAUGCAACUCAGAAGGCUAAACUGUGGAUAGAAAGAGGAUAUGAGUUUAUAC	9.62	9.57	–
GAUAGAUAUGUAAGGAUAUGUGACGCGCUUGAGAAACAGAAGGAACAUGAGGAUCACCCAUGUAGAUGUUGUGA	11.2	9.94	–
GAUAUACAUGAGGAUCACCCAUGUCCAAAUUAAGUUUUAGUAUAGGAUAUUGACCGCUAGGAUGUCAAGAAGGAUACCCGAGGU	–	–	apparent Kd [1]: 14.8 nM; apparent Kd [2]: 7.52 nM
GAUCCGCUCGAGAAGGUCGUCGGGCACCGAGUCGAAGGAUAUCGAGAAUGAAGACAUGAGGAUCACCCAUGUGAGGAGCGAUCC	136	126	–
GAUGAGCGCACGGGAAUAAACAUGAGGAUCACCCAUGUCGUUAGAAGGGUAUUCGCCGGGACCAUACAGGAUAUAACGCGUCAC	–	–	apparent Kd [1]: 25.7 nM; apparent Kd [2]: 21 nM
GCACGGGCGAUCGGCACUUUUACUAAUAUACGAGGACCGGUACGGCCGCCACUCGAGCUAAGACAUGAGGAUCACCCAUGUAACG	–	–	apparent Kd [5]: 26.2 nM; apparent Kd [6]: 49.3 nM
GCAGACAUGAGGAUCACCCAUGUACUUGGGCGAGGACCGGUACGGCCGCCACUCGUAGACUUGACGAGGAAAUGUUCUCGCAGGG	–	–	apparent Kd [7]: 22.4 nM; apparent Kd [8]: 19.1 nM
GCAGGAAAGCAGAAGGACACCACAUGAGGAUCACCCAUGUCGGCGCUGACUUUGAUCUUGAGGAUGUAGGAUAUGCGUUUCGGA	8.76	17.4	–
GCAUAAGAUCAGAAGGGUAAUUUGUAACAACAUACAGGAUAUGAGGAAACAUGAGGAUCACCCAUGUGAAGCGAAAACAGAAAU	–	–	apparent Kd [1]: 15.5 nM; apparent Kd [2]: 11.4 nM
GCCAAGGUAACAGGAUAUUCUAAAGACGUGAGAUACUAAAUAAACAUGAGGAUCACCCAUGUGAAGAAGAAGGGUUAAGAGUAC	15.2	12.5	–
GCCCUGCGCCCGGGACCGGCAAGAUCCAUGCGAGGACCGGUACGGCCGCCACUCGCAGACGUACAUGAGGAUCACCCAUGUCCUC	–	–	apparent Kd [5]: 565 nM; apparent Kd [6]: 663 nM
GCGCCUCCCAAGGAUAUAACGCGUCUCUAAGGAUUAGAAGGUGGGACAUGAGGAUCACCCAUGUGACUCCUUUA	7.31	7.37	–
GCGGAACAUGAGGAUCACCCAUGUAAGGAUAUCGUGAGGGAACGGCAGCAACACUGAUCGAGAAGGUACAGGGC	23	36.4	–
GCGUGACAUGAGGAUCACCCAUGUAGACUUGUGGAAGGAUAUACGAGAGUUCGAGUUAAGGUAGAAGGUCCCGAUG	–	–	apparent Kd [1]: 41.3 nM; apparent Kd [2]: 16.3 nM
GCUCUACAGGAGAAGGUCAUAUCAUCGGUUAUUGAAGGAUAUCCUCAAGGGACGCUGAGGCGUACAUGAGGAUCACCCAUGUCC	–	–	apparent Kd [1]: 84.1 nM; apparent Kd [2]: 52.2 nM
GCUGCCGUCGGUGAAAACUCCCAUGCAGAUACCAGCGCAUUCCGCCGCCCUUGGCAGCUGCAUACAUGAGGAUCACCCAUGUGUU	–	–	apparent Kd [9]: 84.4 nM; apparent Kd [10]: 147 nM
GGAACAUGAGGAUCACCCAUGUAAUCACGACGAGGACCGGUACGGCCGCCACUCGUAUUCACGCAAGGUAGAGGAAUACGUAGGC	–	–	apparent Kd [5]: 12.6 nM; apparent Kd [6]: 13.8 nM
GGAAUGUCAGGAUAUCUAAUUACCCAGAAAGAUAUGGAACCAGAGAAGGGACAUGAGGAUCACCCAUGUAUAAC	10.2	12.4	–
GGAUACUUUGGAGGAUAUAAUUUUAUCAUCACUUGUGAUCGAUGACAUGAGGAUCACCCAUGUAAUUAGAAGGCCAUUAAUUAC	–	–	apparent Kd [1]: 239 nM; apparent Kd [2]: 38.4 nM

Sequence	apparent Kd [3] [nM]	apparent Kd [4] [nM]	also measured
GGAUUCAGAGGAUAUACAUGAGGAUCACCCAUGUCAUUCAGCCAAGAUAUGUGUUUCAGUAGAAGGCUGAUCGG	22.3	18	–
GGCUUCCCAAGAGGAUAUGCGGUAAUUAUCUACAUGAGGAUCACCCAUGUUUUUAACUCAAGUCCGCAGAAGGCUUAAGGAUAU	–	–	apparent Kd [1]: 5.13 nM; apparent Kd [2]: 5 nM
GGGACCACUCUUGGGCCGCUGACAUGAGGAUCACCCAUGUAUAGAAGGAGGGUGGCUAAUCACACCUAGGAUAUAUACAAGACU	12	11	–
GGGAUCGGAGGAUAUCGGUGGUUUAACAUGAGGAUCACCCAUGUGAAUAAACAAGUGGAGCGAGAAGGCCGGCGCU	14.7	9.97	–
GGGCACAUGAGGAUCACCCAUGUCCAACGGCGAGGACCGGUACGGCCGCCACUCGGUAUAAGCUUCGAAAAGGAGGAUCCUGCAG	–	–	apparent Kd [7]: 38.4 nM; apparent Kd [8]: 30.9 nM
GUAACGUGCAAAGGAUAUAUACAUGAGGAUCACCCAUGUCGGAAUGAGAUCAAGGUCGCUCGCCUAUAGAAGGUUGGCGCUACU	86.7	43.9	–
GUAUGAGAAGCAUAUACAUGAGGAUCACCCAUGUCCUCAGCGGAGGAUAUGUCUUUCAGGAGUAUACAGAAGGCCGCGGAAUUC	346	260	–
GUCACACAGUAGGAUACCAGCGUGGCUUAUCCCUGAUCGUACAUGAGGAUCACCCAUGUCCGCCCUUGGCAGCCUCCUGCUCGGA	–	–	apparent Kd [9]: 12.7 nM; apparent Kd [10]: 34.5 nM
GUCUCUAGGACAGGAUAUCUCCUCAGGGAUGCGAGAGAAGGGUCUAUUGACAUGAGGAUCACCCAUGUGGAUCAUGUCUAUGAU	378	352	–
GUCUCUCGCUUAGGAUAUCAGCACGAUUAUCCCUGAGAAGGAAGUGACAGACAUGAGGAUCACCCAUGUAUCCAAGGUUCGAAG	15.6	15	–
GUGACUAAAUGCAAGGAUAUCCGCGGCGGUACAUGAGGAUCACCCAUGUCAAGAGUCCACUGGCAGGAGAAGGUGCCCUGCGUCAU	–	–	apparent Kd [1]: 7.57 nM; apparent Kd [2]: 6.07 nM
GUGAGACAUGAGGAUCACCCAUGUUAGGAUAUAAAAGGCAAACGUAAUGGCGAGGUUAAUAGAAGGAACAGAAA	15.6	11.9	–
GUGGGCGCUGAGAAGGACCGGAGACGCCGAUUGGUAGGAUAUCAGAAAGGUGCCGGUGAUUACAUGAGGAUCACCCAUGUAUGG	22.8	20.2	–
GUUAGUCCACGAGGAUAUCGAAAUCGGCCCAGUGAAUUUUCACAUGAGGAUCACCCAUGUCAUAUCGAGAAGGCGUCUGAAAGC	35.7	41.9	–
GUUCAACGGUGAGGAUAUUGCAGUACGUACGCACAAGAAGGCACUCCAUAGCACAGGGUGCACAUGAGGAUCACCCAUGUGGUC	494	224	–
GUUUACAUGAGGAUCACCCAUGUCGCCGGCCGAGGACCGGUACGGCCGCCACUCGUCCUAAUGGCACUUGACUUCCCUAUUAAGU	–	–	apparent Kd [7]: 20.3 nM; apparent Kd [8]: 24.3 nM
UAAAGCUGAAAGAAGGCUCCAUCGCUAGUACUGAGAGGAUAUUUCGUUGUUGACAUGAGGAUCACCCAUGUGGUUCGCCGGGCC	–	–	apparent Kd [1]: 49.4 nM; apparent Kd [2]: 26.8 nM
UAACCAUGCAAAGGAUAUCCAAUACUAUGAGACGGAGAAGGUAGAAACAUGGAGAAUUCCUACAUGAGGAUCACCCAUGUUAGA	387	245	–
UAACGCCCCUUAGGAUAUCCACGUAACCCCUCCCCCGUAAGUAGAAACAUGAGGAUCACCCAUGUGGAGAAGGAAGUGACCCGC	20.8	18.9	–
UAAGAAGAUGAGAAGGGCCAAGUAUGAGCCGGGCGAUACAUGAGGAUCACCCAUGUUUCCUAACGGCAGGAUAUCACUUCCUAU	5.86	18.8	–

— the EternaBench riboswitch data
